# Test system: Mycobacterium tuberculosis
# Assay: Antimycobacterial activity against Mycobacterium bovis BCG after 7 days by broth microdilution method
# Type: functional
# Conditions: variant bovis BCG, 168 h
# Method in brief: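 Strains were pre-grown in Middlebrook 7H11 with OADC. The microdilution assay ran in sealed 96-well plates at 37 °C and was read after 72 h for M. smegmatis mc²155 and after 7 days for M. bovis BCG.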
row,SMILES,MIC
1,CCOC(=O)c1cn(C)c2c(ccc3c2nnn3Cc2ccccc2)c1=O,64 µg/mL
2,CCOC(=O)c1cn(CC)c2c(ccc3c2nnn3Cc2ccccc2)c1=O,> 128 µg/mL
3,C=CCn1cc(C(=O)OCC)c(=O)c2ccc3c(nnn3Cc3ccccc3)c21,64 µg/mL
4,CCCCn1cc(C(=O)OCC)c(=O)c2ccc3c(nnn3Cc3ccccc3)c21,64 µg/mL
5,CCOC(=O)c1cn(C(C)(C)C)c2c(ccc3c2nnn3C)c1=O,8 µg/mL
6,C=C(C)Cn1cc(C(=O)OCC)c(=O)c2ccc3c(nnn3C)c21,> 128 µg/mL
7,CCOC(=O)c1cn(CC2CC2)c2c(ccc3c2nnn3C)c1=O,64 µg/mL
8,CCOC(=O)c1cn(CC2CCC2)c2c(ccc3c2nnn3C)c1=O,64 µg/mL
9,Cn1cc(C(=O)O)c(=O)c2ccc3c(nnn3Cc3ccccc3)c21,4 µg/mL
10,CCn1cc(C(=O)O)c(=O)c2ccc3c(nnn3Cc3ccccc3)c21,16 µg/mL
11,C=CCn1cc(C(=O)O)c(=O)c2ccc3c(nnn3Cc3ccccc3)c21,8 µg/mL
12,CCCCn1cc(C(=O)O)c(=O)c2ccc3c(nnn3Cc3ccccc3)c21,64 µg/mL
13,Cn1nnc2c3c(ccc21)c(=O)c(C(=O)O)cn3C(C)(C)C,16 µg/mL
14,C=C(C)Cn1cc(C(=O)O)c(=O)c2ccc3c(nnn3C)c21,32 µg/mL
15,Cn1nnc2c3c(ccc21)c(=O)c(C(=O)O)cn3CC1CC1,16 µg/mL
16,Cn1nnc2c3c(ccc21)c(=O)c(C(=O)O)cn3CC1CCC1,16 µg/mL
17,Cn1cc(C(=O)O)c(=O)c2ccc3c(nnn3C)c21,4 µg/mL
18,O=C(O)c1cn(C2CC2)c2cc(N3CCNCC3)c(F)cc2c1=O [CIPROFLOXACIN],0.25 µg/mL
19,CC[C@@H](CO)NCCN[C@@H](CC)CO [ETHAMBUTOL],2 µg/mL

# Reference: ChEMBL document CHEMBL1649406, “Synthesis and anti-mycobacterial activities of triazoloquinolones” (Eur J Med Chem, 2011)
